Measurements: ChEMBL document CHEMBL2380309, “Design, synthesis, and biological evaluation of new 2'-deoxy-2'-fluoro-4'-triazole cytidine nucleosides as potent antiviral agents” (Eur J Med Chem, 2013)

How the values were obtained:
[1] = Cytotoxicity against human MT2 cells by MTT assay; type: cell-based
[2] = tested on: Human immunodeficiency virus 1; test: Antiviral activity against HIV1 expressing VSV glycoprotein plasmid infected in human 293T cells treated 15 mins before viral infection measured after 48 hrs by luciferase reporter gene assay; type: functional, organism-based; details: Human immunodeficiency virus 1, HEK-293T
Method in brief: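 293T cells plated 6×10⁴/well one hour before infection. Compound preincubated 15 min, then VSVG-pseudotyped env-deficient HIV-1 (pNL4-3.luc.R-E-, from Ca₃(PO₄)₂ co-transfection of 293T) added. Solvent-only control. After 48 h, cells lysed and luciferase activity read by luminometer. EC50 is the mean of at least two independent determinations.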

Hepatitis B virus [3] = test: Antiviral activity against HBV infected in human HepG2.2.15 assessed as reduction of viral s-antigen production […] by ELISA; type: functional, organism-based; details: HepG2 2.2.15
Hepatitis B virus [4] = test: Antiviral activity against HBV infected in human HepG2.2.15 assessed as reduction of viral e-antigen production […] by ELISA; type: functional, organism-based; details: HepG2 2.2.15
[5] = Selectivity index, ratio of CC50 for human HepG2.2.15 cells to EC50 for HBV infected in human HepG2.2.15 assessed as reduction of viral s-antigen production
[6] = Cytotoxicity against human HepG2.2.15 cells after 3 days by MTT assay; type: cell-based, HepG2 2.2.15
Method in brief: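 HepG2.2.15 cells, kept in RPMI 1640 with 10% FBS and G418 at 37°C under 5% CO2, were seeded at 1×10⁵ cells/well and cultured 24 h. They were then exposed to four compound concentrations (5 wells each) for 3 days, with drug-free cells as control. MTT (5 mg/mL) was added for 4 h at 37°C, formazan dissolved in DMSO, and A490 read. Survival was expressed as % of control, and CC50 was taken by Reed-Muench from at least two independent determinations.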

[7] = Selectivity index, ratio of CC50 for human HepG2.2.15 cells to EC50 for HBV infected in human HepG2.2.15 assessed as reduction of viral e-antigen production
[8] = Selectivity index, ratio of CC50 for human MT2 cells to EC50 for HIV1; type: toxicity, cell-based; details: read-out: Ratio CC50/EC50

| SMILES | CC50 [1] [µM] | EC50 [2] [µM] | EC50 (Hepatitis B virus [3]) [µM] | EC50 (Hepatitis B virus [4]) [µM] | Ratio CC50/EC50 [5] | CC50 at 72 h [6] [µM] | Ratio CC50/EC50 [7] | selectivity ratio [8] |
| --- | --- | --- | --- | --- | --- | --- | --- | --- |
| [N-]=[N+]=N[C@]1(CO)O[C@@H](n2ccc(N)nc2=O)[C@@H](F)[C@@H]1O [RO-0622] | > 10 | 0.0003 | – | – | – | – | – | – |
| Cc1ccc(-c2cn([C@]3(CO)O[C@@H](n4ccc(N)nc4=O)[C@@H](F)[C@@H]3O)nn2)cc1 | ≥ 25 | 3.7 | 0.01 | > 1 | 49800 | 498 | – | – |
| CCCCc1cn([C@]2(CO)O[C@@H](n3ccc(N)nc3=O)[C@@H](F)[C@@H]2O)nn1 | ≥ 25 | 0.3 | – | – | – | – | – | – |
| Nc1ccn([C@@H]2O[C@@](CO)(n3cc(CC4CCCCC4)nn3)[C@@H](O)[C@@H]2F)c(=O)n1 | ≥ 25 | 4.8 | – | – | – | – | – | – |
| Nc1ccn([C@@H]2O[C@@](CO)(n3cc(-c4ccccc4)nn3)[C@@H](O)[C@@H]2F)c(=O)n1 | ≥ 25 | 0.083 | 0.1 | 0.25 | – | 566 | 2264 | > 278 |
| CCc1ccc(-c2cn([C@]3(CO)O[C@@H](n4ccc(N)nc4=O)[C@@H](F)[C@@H]3O)nn2)cc1 | ≥ 25 | 0.6 | – | – | – | – | – | – |
| Nc1ccn([C@@H]2O[C@@](CO)(n3cc(C4CC4)nn3)[C@@H](O)[C@@H]2F)c(=O)n1 | ≥ 25 | 0.6 | 0.12 | 1 | – | 834 | – | – |
| Nc1ccn([C@@H]2O[C@@](CO)(n3cc(C4(O)CCCC4)nn3)[C@@H](O)[C@@H]2F)c(=O)n1 | ≥ 25 | 1.3 | – | – | – | – | – | – |
| Nc1ccn([C@@H]2O[C@@](CO)(n3ccnn3)[C@@H](O)[C@@H]2F)c(=O)n1 | ≥ 25 | 0.09 | – | – | – | – | – | > 278 |
| Cc1cn([C@H]2C[C@H](N=[N+]=[N-])[C@@H](CO)O2)c(=O)[nH]c1=O [ZIDOVUDINE] | ≥ 25 | 0.084 | – | – | – | – | – | – |
| CC(C)(C)c1cn([C@]2(CO)O[C@@H](n3ccc(N)nc3=O)[C@@H](F)[C@@H]2O)nn1 | ≥ 25 | 0.08 | – | – | – | – | – | > 278 |
